High-throughput results (PubChem BioAssay)
Only some compounds are listed: those with a hit (about 2.3% of all), similar ones and a draw of the others.
PDI inh: blocks human protein disulfide isomerase activity | AID 588391 | P07237 | 350,000 tested, 0.052% active | PDI insulin aggregation turbidity, A650, 90 min | inhibition, % at 10 µM;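 active = mean inhibition across replicates of 30% or more, whatever share of single replicates reach that level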
Target sequence (P07237 whole entry, looked up): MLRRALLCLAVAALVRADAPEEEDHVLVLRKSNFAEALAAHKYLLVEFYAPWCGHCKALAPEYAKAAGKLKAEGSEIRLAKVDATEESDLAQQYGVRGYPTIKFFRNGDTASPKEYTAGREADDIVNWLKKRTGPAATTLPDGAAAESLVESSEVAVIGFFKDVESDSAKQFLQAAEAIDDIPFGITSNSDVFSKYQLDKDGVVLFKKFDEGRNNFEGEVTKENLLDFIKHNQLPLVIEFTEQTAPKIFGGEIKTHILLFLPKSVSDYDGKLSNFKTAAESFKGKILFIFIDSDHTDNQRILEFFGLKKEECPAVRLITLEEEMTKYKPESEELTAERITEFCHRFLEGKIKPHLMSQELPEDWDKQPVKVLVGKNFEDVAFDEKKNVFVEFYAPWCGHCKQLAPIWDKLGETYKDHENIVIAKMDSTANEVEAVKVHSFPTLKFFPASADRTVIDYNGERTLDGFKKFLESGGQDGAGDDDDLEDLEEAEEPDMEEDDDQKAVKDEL
CFTR F508del cor: CFTR F508del correction in bronchial cells. CFBE cells, YFP halide quenching; stimulated with forskolin plus potentiator P3; % fluorescence drop versus neutral controls. activity (quench increase), % at 7.58 µM. 350,000 tested, 0.36% active. AID 720511;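 active = mean added fluorescence quench of at least 8% versus neutral control, with both replicates also reaching 8%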;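 note: cells transiently co-express mutant CFTR-F508del with the halide-sensitive YFP; corrector assay measuring rescue of mutant channel to the surface after 24 h compound exposure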
Cneo AK release: causes C. neoformans cell lysis | adenylate kinase release luminescence, 4 h; normalised: neutral wells 0, clomiphene wells 100 | lysis activity, % at 15 µM | 360,000 tested, 0.2% active | AID 651654;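 active = mean lysis activity across replicates of at least 80%, whatever share of replicates individually reach that level; inactive = mean lysis activity below 80%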
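Schedule: static 4 h at 37 °C with compound, 1 h detection; system: C. neoformans cells; benchmarks: Clomiphene as positive control; buffer or medium: fresh YPD medium; measure: luminescence rise reflecting yeast cell lysis; measured by: luminescent adenylate kinase detection reagent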
Statin myotox sup: suppressors of simvastatin-induced myotoxicity in C2C12 myotubes. ATP luminescence, 48 h; scaled: DMSO 0, geranylgeraniol control 100. rescue of ATP level, % at 7.49 µM. 330,000 tested, 0.78% active;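 active = mean ATP rescue above about 67%, or every replicate alone reaching that limit, limit read from the data, passing the limit was not always enough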;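 note: myotubes were challenged with 10 µM simvastatin during compound exposure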
DENV2 CPE: inhibitors of DENV2 cytopathic effect; DENV2-infected cells, cytopathic effect rescue, plate reader; CPE inhibition, % at 9.99 µM; 350,000 tested, 1.7% active; in the data active = CPE inhibition above about 20%, passing the limit was not always enough; tested in BHK-21 cells;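 note: 0% = median of neutral control wells and 100% = median of positive control wells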
ERp5 block: inhibitors of human ERp5; 350,000 tested, 0.05% active; inhibition, % at 9.99 µM; ERp5 insulin aggregation, absorbance 650 nm, 90 min;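 active = mean replicate inhibition above about 25%, with every replicate also reaching it, limit read from the data, passing the limit was not always enough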
* marks the source's active call; other numbers are inactive results; ? = inconclusive; · = no result shown.

SMILES	PDI inh	CFTR F508del cor	Cneo AK release	Statin myotox sup	DENV2 CPE	ERp5 block
OC[C@@H]1CN(Cc2ccc(Cl)cc2)C[C@H](n2cnc3c(NCc4ccc(F)cc4)ncnc32)O1	1	1	0	0	-3	-8
COc1ccc(NC(=O)Nc2ccc3c(c2)C(=O)N([C@H](C)CO)C[C@H](C)[C@H](CN(C)C(=O)NC2CCCCC2)O3)cc1	·	5	-11	-82	-1	8
COCC(=O)N1C[C@@H](C)[C@H](OC)CN(C)C(=O)c2cc(NC(=O)Nc3ccccc3)ccc2OC[C@H]1C	·	2	4	16	1	4
Cc1ccc(S(=O)(=O)Nc2ccc3c(c2)CC(=O)N([C@H](C)CO)C[C@H](C)[C@@H](CN(C)Cc2ccc(Cl)c(Cl)c2)O3)cc1	·	7	3	145*	5	-4
CC(C)CC#Cc1ccc2c(c1)O[C@H](CN(C)C(=O)Nc1ccccc1F)[C@H](C)CN([C@H](C)CO)S2(=O)=O	·	4	-1	17	32*	2
COc1cc(F)cc(-c2ccc3c(c2)c(-c2cccs2)c(-c2cc(OC)cc(OC)c2)n3C)c1	-1	-1	2	-86	78*	-7
Cc1cccc(Cn2c(N3CCCCC3C)nc3c2c(=O)[nH]c(=O)n3C)c1 (stereo not given)	10	0	0	120*	?	1
COc1cc(C(=O)NCCOc2ccccc2)cc(OC)c1OC	18	0	-3	-1	17	5
COCC(=O)Nc1ccc2c(c1)C(=O)N(C)C[C@@H](OC)[C@H](C)CN(Cc1cncnc1)[C@@H](C)CO2	·	-1	1	-16	21*	-1
CCC(=O)N(C)C[C@@H]1Oc2cc(C#CC3(O)CCCC3)ccc2S(=O)(=O)N([C@H](C)CO)C[C@@H]1C	·	0	-3	-8	4	9
Cc1noc(C)c1NC(=O)N(C)C[C@@H]1Oc2ccc(NC(=O)C3CC3)cc2C(=O)N([C@@H](C)CO)C[C@@H]1C	·	-1	7	7	6	4
COc1ccc(NC(=O)N[C@@H]2C=C[C@@H](CC(=O)NC3CCC3)O[C@H]2CO)cc1	·	1	-3	-6	-4	3
C[C@@H]1CN([C@@H](C)CO)C(=O)c2cccc(NS(=O)(=O)c3ccc(F)cc3)c2O[C@H]1CN(C)S(=O)(=O)c1ccc(F)cc1	·	1	-5	-17	3	13
O=C([C@H]1[C@H](CO)[C@H]2Cn3c(ccc(C4=CCCC4)c3=O)[C@H]2N1Cc1nccs1)N1CCOCC1	·	·	4	-13	1	-2
Cc1noc(C)c1NC(=O)N(C)C[C@H]1Oc2ccc(NS(=O)(=O)c3cccs3)cc2CC(=O)N([C@@H](C)CO)C[C@H]1C	·	0	-1	-16	1	·
COC(=O)C[C@@H]1C[C@@H]2c3cc(NC(=O)Nc4ccc(F)cc4)ccc3O[C@@H]2[C@@H](CO)O1	·	-3	-2	-15	-2	·
C[C@@H]1CCCCO[C@@H](CN(C)Cc2ccc(Cl)c(Cl)c2)[C@@H](C)CN([C@H](C)CO)C(=O)c2cc(NC(=O)Nc3cccc4ccccc34)ccc2O1	·	-1	-3	·	22*	0
C[C@@H]1CN([C@H](C)CO)C(=O)c2cc(NS(=O)(=O)c3ccc(F)cc3)ccc2O[C@@H](C)CCCCO[C@H]1CN(C)Cc1ccncc1	·	0	-3	·	51*	-4
CN1C(=O)c2cc(NS(C)(=O)=O)ccc2OC[C@@H]2O[C@@H](CC(=O)NCc3ccccc3)CC[C@@H]21	·	2	-2	7	-13	-2
O=C1OC(c2ccccc2)(N(Nc2ccccc2)c2ccccc2)c2ccccc21 (stereo not given)	0	1	0	-6	24*	0
CC(C)CCNC(=O)C1CCN(c2nc3ccccc3o2)CC1	12	·	2	25	·	·
C[C@H](CO)N1C[C@H](C)[C@H](CN(C)C(=O)Nc2ccccc2)Oc2ccc(NC(=O)CCCCCC(=O)Nc3ccccc3N)cc2CC1=O	·	1	0	9	-8	2
O=C(CCNS(=O)(=O)c1ccc(Br)cc1)NCc1ccc2c(c1)OCO2	4	·	-3	152*	·	·
CCN(CC)C(=O)c1sc(N)c(C#N)c1C	3	·	0	128*	·	·
